Reference: ChEMBL document CHEMBL4177605, “3'-Hydroxy-3,4'-dimethoxyflavone blocks tubulin polymerization and is a potent apoptotic inducer in human SK-MEL-1 melanoma cells” (Bioorg Med Chem, 2017)
pIC50: −log10 of the molar value. Calls of active or inactive are those of the source. No cut-off for these calls is given here.

Assays:
SK-MEL-1 [1] = assay: Cytotoxicity against human SK-MEL-1 cells assessed as reduction in cell viability after 72 hrs by MTT assay; type: functional, cell-based; settings: SK-MEL-1, 72 h
Procedure, shortened: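 1×10^4 exponentially growing cells were seeded with a range of compound concentrations for 72 h. MTT (0.5 mg/mL) was added for 4 h at 37 °C, and formazan was dissolved in 10% SDS/0.05 M HCl overnight at room temperature in the dark. A570 was read. IC50 was found by nonlinear regression for each experiment, with at least three independent experiments in triplicate.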

SK-MEL-1 [2] = assay: Cell cycle arrest in human SK-MEL-1 cells assessed as accumulation at sub-G1 phase at 3 uM after 24 hrs by propidium iodide staining-based flow cytometry (reference value: 4.5+/-1.6%); type: functional
SK-MEL-1 [3] = assay: Cell cycle arrest in human SK-MEL-1 cells assessed as accumulation at sub-G1 phase at 10 uM after 24 hrs by propidium iodide staining-based flow cytometry (reference value: 4.5+/-1.6%); type: functional
SK-MEL-1 [4] = assay: Cell cycle arrest in human SK-MEL-1 cells assessed as accumulation at sub-G1 phase at 30 uM after 24 hrs by propidium iodide staining-based flow cytometry (reference value: 4.5+/-1.6%); type: functional
SK-MEL-1 [5] = assay: Cell cycle arrest in human SK-MEL-1 cells assessed as accumulation at G1 phase at 3 uM after 24 hrs by propidium iodide staining-based flow cytometry (reference value: 61.5+/-1.7%); type: functional
SK-MEL-1 [6] = assay: Cell cycle arrest in human SK-MEL-1 cells assessed as accumulation at G1 phase at 10 uM after 24 hrs by propidium iodide staining-based flow cytometry (reference value: 61.5+/-1.7%); type: functional
SK-MEL-1 [7] = assay: Cell cycle arrest in human SK-MEL-1 cells assessed as accumulation at G1 phase at 30 uM after 24 hrs by propidium iodide staining-based flow cytometry (reference value: 61.5+/-1.7%); type: functional
SK-MEL-1 [8] = assay: Cell cycle arrest in human SK-MEL-1 cells assessed as accumulation at S phase at 3 uM after 24 hrs by propidium iodide staining-based flow cytometry (reference value: 17.7+/-0.4%); type: functional
SK-MEL-1 [9] = assay: Cell cycle arrest in human SK-MEL-1 cells assessed as accumulation at S phase at 10 uM after 24 hrs by propidium iodide staining-based flow cytometry (reference value: 17.7+/-0.4%); type: functional
SK-MEL-1 [10] = assay: Cell cycle arrest in human SK-MEL-1 cells assessed as accumulation at S phase at 30 uM after 24 hrs by propidium iodide staining-based flow cytometry (reference value: 17.7+/-0.4%); type: functional
SK-MEL-1 [11] = assay: Cell cycle arrest in human SK-MEL-1 cells assessed as accumulation at G2/M phase at 3 uM after 24 hrs by propidium iodide staining-based flow cytometry (reference value: 16.1+/-0.2%); type: functional
SK-MEL-1 [12] = assay: Cell cycle arrest in human SK-MEL-1 cells assessed as accumulation at G2/M phase at 10 uM after 24 hrs by propidium iodide staining-based flow cytometry (reference value: 16.1+/-0.2%); type: functional
SK-MEL-1 [13] = assay: Cell cycle arrest in human SK-MEL-1 cells assessed as accumulation at G2/M phase at 30 uM after 24 hrs by propidium iodide staining-based flow cytometry (reference value: 16.1+/-0.2%); type: functional
SK-MEL-1 [14] = assay: Induction of apoptosis in human SK-MEL-1 cells assessed as condensation of cell nuclei and chromatins at 30 uM after 24 hrs by bisbenzimide trihydrochloride staining-based fluorescent microscopic analysis; type: functional
Procedure, shortened: (§1)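 Cells were treated with 30 µM for 24 h, then stained with bisbenzimide trihydrochloride. Nuclear chromatin condensation and fragmentation were viewed by fluorescence microscopy.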

SK-MEL-1 [15] = assay: Induction of apoptosis in human SK-MEL-1 cells assessed as chromatin fragmentation at 30 uM after 24 hrs by bisbenzimide trihydrochloride staining-based fluorescent microscopic analysis; type: functional, cell-based; procedure, shortened: as §1
SK-MEL-1 [16] = assay: Induction of apoptosis in human SK-MEL-1 cells assessed as increase in caspase-3/7 activity by measuring DEVD-pNA substrate cleavage up to 30 uM after 24 hrs by Bradford dye binding assay; type: functional, cell-based
Procedure, shortened: (§2)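 After treatment, cells were lysed in 50 mM HEPES pH 7.4, 1 mM DTT, 0.1 mM EDTA, 0.1% CHAPS. Protein was quantified by Bradford and equal amounts were used. DEVD-pNA (caspase-3/7), IETD-pNA (caspase-8) or LEHD-pNA (caspase-9) cleavage was read as net A405 increase at 37 °C. Results are fold increase over control, means ± SE of three experiments in triplicate.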

SK-MEL-1 [17] = assay: Induction of apoptosis in human SK-MEL-1 cells assessed as increase in caspase-3/7 activity by measuring DEVD-pNA substrate cleavage at 3 uM after 24 hrs by Bradford dye binding assay; type: functional, cell-based; procedure, shortened: as §2
SK-MEL-1 [18] = assay: Induction of apoptosis in human SK-MEL-1 cells assessed as increase in caspase-8 activity by measuring IETD-pNA substrate cleavage up to 30 uM after 24 hrs by Bradford dye binding assay; type: functional, cell-based; procedure, shortened: as §2
SK-MEL-1 [19] = assay: Induction of apoptosis in human SK-MEL-1 cells assessed as increase in caspase-8 activity by measuring IETD-pNA substrate cleavage at 3 uM after 24 hrs by Bradford dye binding assay; type: functional, cell-based; procedure, shortened: as §2
SK-MEL-1 [20] = assay: Induction of apoptosis in human SK-MEL-1 cells assessed as increase in caspase-9 activity by measuring LEHD-pNA substrate cleavage up to 30 uM after 24 hrs by Bradford dye binding assay; type: functional, cell-based; procedure, shortened: as §2
SK-MEL-1 [21] = assay: Induction of apoptosis in human SK-MEL-1 cells assessed as increase in caspase-9 activity by measuring LEHD-pNA substrate cleavage at 3 uM after 24 hrs by Bradford dye binding assay; type: functional, cell-based; procedure, shortened: as §2
SK-MEL-1 [22] = assay: Induction of apoptosis in human SK-MEL-1 cells assessed as cleavage of main executioner caspase up to 30 uM after 24 hrs by Western blot method; type: functional, cell-based
Procedure, shortened: (§3)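 Cells were treated with increasing concentrations for 24 h and washed in PBS. Whole-cell lysates were used for pro-caspase-3. For cytochrome c, a cytosolic fraction was prepared: cells swelled in hypotonic HEPES buffer with 250 mM sucrose, were lysed through a 22-gauge needle, and spun at 1000×g then 105000×g (45 min, 4 °C). Both were probed by immunoblotting.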

SK-MEL-1 [23] = assay: Induction of apoptosis in human SK-MEL-1 cells assessed as increase in […] cytochrome c level by Western blot analysis; type: functional, cell-based; procedure, shortened: as §3
Bos taurus = organism: Bos taurus; assay: Inhibition of bovine tubulin polymerization measured at every 30 secs intervals for 50 mins in presence of GTP
Procedure, shortened: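 Purified bovine tubulin without MAPs was incubated in 80 mM PIPES pH 7.0 with 1 mM GTP, 1 mM EGTA, 1 mM MgCl2 and 10% glycerol at 37 °C, across several compound concentrations. A340 was recorded every 30 s for 50 min. Taxol (10 µM) and colchicine (5 µM) served as promotion and inhibition controls.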

SK-MEL-1 [24] = assay: Cytotoxicity against human SK-MEL-1 cells assessed as formation of unhealthy cells after 24 hrs by inverted phase contrast microscopic analysis; type: functional, cell-based
Procedure, shortened: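 Cells were grown in RPMI 1640 with 10% heat-inactivated FBS, 2 mM L-glutamine and penicillin/streptomycin (37 °C, 5% CO2). They were incubated with vehicle or increasing concentrations for 24 h, then imaged under an inverted phase-contrast microscope.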

With `COc1ccc2c(=O)c(O)c(-c3ccc(O)cc3)oc2c1` the pIC50 (SK-MEL-1 [1]) was < 4.00.

In the case of `COc1ccc(-c2oc3ccccc3c(=O)c2OC)cc1O`, the Activity (SK-MEL-1 [2]) was 15.9%, the Activity (SK-MEL-1 [3]) was 9.2% and the Activity (SK-MEL-1 [4]) was 21.9%. The Activity (SK-MEL-1 [5]) was 24.4%, the Activity (SK-MEL-1 [6]) was 14.4% and the Activity (SK-MEL-1 [7]) was 30.7%. For the same compound, the Activity (SK-MEL-1 [8]) was 21.4%, the Activity (SK-MEL-1 [9]) was 23.7% and the Activity (SK-MEL-1 [10]) was 26.8%. The Activity (SK-MEL-1 [11]) was 37.9%, the Activity (SK-MEL-1 [12]) was 52.2% and the Activity (SK-MEL-1 [13]) was 20.2%. The Activity (SK-MEL-1 [14]) was “Active”, the Activity (SK-MEL-1 [15]) was “Active” and the Activity (SK-MEL-1 [16]) was “Active”. The Activity (SK-MEL-1 [17]) was “Active”, the Activity (SK-MEL-1 [18]) was “Active” and the Activity (SK-MEL-1 [19]) was “Active”. For the same compound, the Activity (SK-MEL-1 [20]) was “Active”, the Activity (SK-MEL-1 [21]) was “Active” and the Activity (SK-MEL-1 [22]) was “Active”. The Activity (SK-MEL-1 [23]) was “Dose-dependent effect”, the inhibition (Bos taurus) was “Dose-dependent effect” and the Activity (SK-MEL-1 [24]) was “Active”. The pIC50 (SK-MEL-1 [1]) was 5.16.

`COc1cc(-c2oc3ccccc3c(=O)c2OC)ccc1O` showed a pIC50 (SK-MEL-1 [1]) of 4.10.

For `O=c1c(O)c(-c2ccc(O)cc2)oc2ccccc12`, the pIC50 (SK-MEL-1 [1]) was < 4.00.

Compound `COc1ccc2c(=O)c(OC)c(-c3ccc(O)c(OC)c3)oc2c1` has a pIC50 (SK-MEL-1 [1]) of 4.28.

`COc1cc(-c2oc3ccccc3c(=O)c2O)ccc1O` gave a pIC50 (SK-MEL-1 [1]) of 4.66.

In the case of `COc1ccc2c(=O)c(O)c(-c3ccc(O)c(OC)c3)oc2c1`, the pIC50 (SK-MEL-1 [1]) was 4.43.

With `COc1ccc2c(=O)c(O)c(-c3ccccc3O)oc2c1` the pIC50 (SK-MEL-1 [1]) was < 4.00.

With `COc1c(-c2ccccc2O)oc2ccccc2c1=O` the pIC50 (SK-MEL-1 [1]) was < 4.00.

For `COc1c(-c2ccc(O)cc2)oc2ccccc2c1=O`, the pIC50 (SK-MEL-1 [1]) was 4.04.

For `O=c1c(O)c(-c2ccccc2O)oc2ccccc12`, the pIC50 (SK-MEL-1 [1]) was < 4.00.

`COc1ccc2c(=O)c(OC)c(-c3ccc(O)cc3)oc2c1` was tested, and the pIC50 (SK-MEL-1 [1]) was < 4.00.

In the case of `COc1ccc2c(=O)c(OC)c(-c3ccc(OC)c(O)c3)oc2c1`, the pIC50 (SK-MEL-1 [1]) was 4.58.

Work on `COc1ccc2c(=O)c(O)c(-c3ccc(OC)c(O)c3)oc2c1` yielded a pIC50 (SK-MEL-1 [1]) of 4.81.

For `COc1ccc(-c2oc3ccccc3c(=O)c2O)cc1O`, the pIC50 (SK-MEL-1 [1]) was 4.49.

In the case of `COc1cc([C@@H]2c3cc4c(cc3[C@@H](O[C@@H]3O[C@@H]5CO[C@@H](C)O[C@H]5[C@H](O)[C@H]3O)[C@H]3COC(=O)[C@H]23)OCO4)cc(OC)c1O` [ETOPOSIDE], the pIC50 (SK-MEL-1 [1]) was 5.10.
